The subject of one data set is K562. The data set is described as follows: Antiproliferative activity against human K562 cells after 72 hrs by fluorescence spectroscopy. Type of data set: cell-based. The settings on record: K562, 72 h. A digest of the protocol: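 K562 cells at 1 × 10^4 cells/100 μL exposed to compounds for 72 h. Fluorescent viability reagent added for the final 2 h, then fluorescence read. Viability expressed as percent of untreated cells after subtracting a media-only blank.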

Data set [1] addresses Butyrophilin subfamily 3 member A1 (Homo sapiens) (UniProt O00481). The data set is described as follows: Activation of BTN3A1 in human Vgamma9Vdelta2 T cells assessed as induction of interleukin 2 stimulated cell proliferation by measuring increase in CD3 positive cells at 0.1 uM treated for 72 hrs measured on day 11 post last treatment by flow cytometry. In kind it is cell-based. A digest of the protocol: (§1)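 Human peripheral blood mononuclear cells exposed to compound for 72 h together with interleukin 2, then grown for 11 days. CD3+/γδ TCR+ cells were scored by flow cytometry. […] Negative controls were cells with or without interleukin 2 and no compound. Bars show mean and SD, n=3, with ANOVA and Tukey post-hoc test.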
For orientation: In flow cytometry, cells or beads pass a laser one at a time.

Data set [2] in a line: Toxicity in human Vgamma9/Vdelta2 T cells treated for 72 hrs measured on day 11 post last treatment by flow cytometry. In kind it is cell-based, Vgamma9/Vdelta2 T cell. A digest of the protocol: (§2)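 Human peripheral blood mononuclear cells were treated with compound for 72 h, cultured to day 11, and Vγ9Vδ2 (CD3+/γδ TCR+) cells were assessed by flow cytometry over a dose-response range. Interleukin 2 and untreated controls were included. Runs were done at least three independent times using cells from at least 2 donors.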

Data set [3] has as its target Butyrophilin subfamily 3 member A1 (Homo sapiens) (UniProt O00481). The data set is described as follows: Activation of BTN3A1 in human Vgamma9Vdelta2 T cells assessed as induction of interleukin 2 stimulated cell proliferation by measuring increase in gammadelta T cell receptor positive cells at 0.1 uM treated for 72 hrs measured on day 11 post last treatment by flow cytometry. A digest of the protocol:
as §1

A short description of data set [4]: Selectivity index, ratio of IC50 for human Vgamma9Vdelta2 T cells to EC50 for BTN3A1 in human Vgamma9Vdelta2 T cells. In kind it is functional.
Data set [5] can be described thus: Safety index, ratio of HMBPP IC50 to compound IC50 for human K562 cells. Type of data set: ADME, cell-based. The settings on record: read-out: Ratio IC50. Put shortly: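 Direct K562 toxicity: 1 × 10^4 cells/100 μL exposed to compounds for 72 h, with cell quantibluo reagent added for the final 2 h and a fluorescence read-out. Viable cells were expressed as % of untreated control after subtracting a media-only blank, giving an IC50. The fold value divides the reference IC50 by the test IC50.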

Data set [6] deals with Butyrophilin subfamily 3 member A1 (Homo sapiens) (UniProt O00481). The data set is described as follows: Binding affinity to recombinant C-terminal His-tagged BTN3A1 intracellular domain (unknown origin) expressed in BL21(DE) at […] by isothermal titration calorimetry. Put shortly:
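Full intracellular domain of BTN3A1 was purified as previously described. Protein was at 43 μM and titrant compound at 300–860 μM. Three independent titrations were run per compound.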

A short description of data set [7]: Toxicity in human Vgamma9/Vdelta2 T cells at >= 10 uM treated for 72 hrs measured on day 11 post last treatment by flow cytometry. In kind it is cell-based. The settings on record: vgamma9/vdelta2 t cell. Put shortly: as §2
For data set [8], the target named is Butyrophilin subfamily 3 member A1 (Homo sapiens) (UniProt O00481). The data set is described as follows: Potency index, ratio of HMBPP EC50 to compound EC50 for BTN3A1 in human Vgamma9Vdelta2 T cells.
Sequence of Butyrophilin subfamily 3 member A1 (Homo sapiens) (O00481 30-513 limits assumed): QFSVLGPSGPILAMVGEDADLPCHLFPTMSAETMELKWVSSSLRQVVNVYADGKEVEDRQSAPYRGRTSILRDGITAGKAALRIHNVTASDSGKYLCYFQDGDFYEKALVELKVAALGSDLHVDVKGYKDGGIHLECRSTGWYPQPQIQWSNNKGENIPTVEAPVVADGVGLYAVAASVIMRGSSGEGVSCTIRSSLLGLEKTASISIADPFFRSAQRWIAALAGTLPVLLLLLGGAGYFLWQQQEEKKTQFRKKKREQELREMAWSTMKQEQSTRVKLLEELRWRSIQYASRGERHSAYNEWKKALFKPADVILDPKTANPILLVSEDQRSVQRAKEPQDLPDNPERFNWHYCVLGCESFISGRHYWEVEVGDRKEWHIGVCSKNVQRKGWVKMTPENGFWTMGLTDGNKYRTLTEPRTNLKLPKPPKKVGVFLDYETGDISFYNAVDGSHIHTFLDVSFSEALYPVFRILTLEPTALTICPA
Data set [9] has the same target. The data set can be described thus: Inhibition of HMBPP binding to recombinant C-terminal His-tagged BTN3A1 intracellular domain (unknown origin) expressed in BL21(DE) by isothermal titration calorimetry. Background: ITC needs no label: the signal is the heat of the interaction.
The target is the same in data set [10]. The data set is described as follows: Inhibition of HMBPP binding to recombinant C-terminal His-tagged BTN3A1 intracellular domain (unknown origin) expressed in BL21(DE) assessed as change in entropy of HMBPP binding at 10-fold higher dose of compound by isothermal titration calorimetry (reference value: 19 kJ/mol). In kind it is cell-based.
Data set [11] has the same target. The data set is described as follows: Inhibition of HMBPP binding to recombinant C-terminal His-tagged BTN3A1 intracellular domain (unknown origin) expressed in BL21(DE) assessed as change in entropy of HMBPP binding at 100-fold molar excess of compound by isothermal titration calorimetry (reference value: 19 kJ/mol). Type of data set: cell-based.
Data set [12] shares this target. The data set is described as follows: Binding affinity to recombinant C-terminal His-tagged BTN3A1 intracellular domain (unknown origin) expressed in BL21(DE) assessed as change in entropy at 240 uM by isothermal titration calorimetry.
Data set [13] has the same target. The data set is described as follows: Binding affinity to recombinant C-terminal His-tagged BTN3A1 intracellular domain (unknown origin) expressed in BL21(DE) assessed as change in entropy at 480 uM by isothermal titration calorimetry. A digest of the protocol:
(§3)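 Purified full BTN3A1 intracellular domain at 43 μM titrated with compound at 300–860 μM by isothermal titration calorimetry. Three independent titrations per compound.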

Data set [14] shares this target. The data set is described as follows: Binding affinity to recombinant C-terminal His-tagged BTN3A1 intracellular domain (unknown origin) expressed in BL21(DE) assessed as change in entropy at 688 uM by isothermal titration calorimetry. A digest of the protocol: as §3

Calls of active or inactive are those of the source. No cut-off for these calls is given here. Some results are limits rather than exact numbers.

Regarding `C/C(=C\COP(=O)(O)OP(=O)(O)O)CO`, the IC50 in the data set with K562 was greater than 100 µM. Moreover, the outcome in data set [1] and in [3] was Active. In addition, the midpoint of inhibition in data set [2], the IC50 at 72 h, lay at 0.5 µM.

Take `COP(=O)(CC/C=C(\C)CO)CP(=O)(OC)OC` (configuration not stated): the IC50 in the data set with K562 is greater than 100 µM. This compound gave an IC50 at 72 h in data set [2] greater than 100 µM.

Take `C/C(=C\CCP(=O)(CP(=O)(OCOC(=O)C(C)(C)C)OCOC(=O)C(C)(C)C)OCOC(=O)C(C)(C)C)CO` (configuration not stated): in [4], the “Ratio IC50/EC50” value came to 85. Further, in data set [5], the selectivity ratio was greater than 29. In addition, in data set [6], the outcome was inactive. Further, the outcome in [1] and in data set [3] was Active. This compound showed a half-maximal inhibitory concentration (IC50) at 72 h in data set [2] of 3.5 µM. Further, in data set [7], the Activity entry was “Toxic”.

With `C/C(=C\CCP(=O)(O)O)CO`, in [8], the Ratio EC50 stood at 0.00013.

As for `CC(C)=CCCP(=O)(CP(=O)(OCOC(=O)C(C)(C)C)OCOC(=O)C(C)(C)C)OCOC(=O)C(C)(C)C` (configuration not stated), half-maximal inhibition in the data set with K562 (IC50) was put at 9.7 µM. In addition, the selectivity ratio in data set [5] was greater than 10. In [2], this compound had an IC50 at 72 h greater than 100 µM.

On to `CC(C)=CCCP(=O)(O)CP(=O)(O)O`, for which, in data set [9], the inhibition result was “Dose-dependent effect”. The compound also showed an IC50 in the data set on K562 greater than 100 µM. Further, the values for the TdeltaS in data set [10] and in [11] were -1.1 kcal/mol and 6.69 kcal/mol, respectively. This compound also came in with an IC50 at 72 h in data set [2] greater than 100 µM.

Turning to `C/C(=C\CCP(=O)(O)CP(=O)(O)O)CO`, in the data set with K562, the IC50 was greater than 100 µM. For the same compound, the TdeltaS in [12] was -12 kcal/mol; in [13] it was -13.2 kcal/mol; in data set [14] it was -12.1 kcal/mol. For the same compound, in data set [2], the half-inhibitory concentration (IC50) at 72 h was greater than 100 µM.

Turning to `C/C(=C\CCP(=O)(OCOC(=O)C(C)(C)C)OCOC(=O)C(C)(C)C)CO`, in data set [4], the “Ratio IC50/EC50” value is 110. The result in data set [1] and in data set [3] was Active. Also, the Ratio EC50 in data set [8] turned out to be 0.094. In data set [2], this compound registered a concentration for half-maximal inhibition (IC50) at 72 h of 0.6 µM.

The term IC50 denotes the point on the concentration scale where inhibition reaches its midpoint. Low values mean greater potency in that assay, high ones weaker potency in that assay.

For the origin of these results see ChEMBL document CHEMBL4007426, “Phosphinophosphonates and Their Tris-pivaloyloxymethyl Prodrugs Reveal a Negatively Cooperative Butyrophilin Activation Mechanism” (J Med Chem, 2017).
